Data on one molecule can be found in ChEMBL document CHEMBL4138315, “Synthesis and Evaluation of a Novel Bivalent Selective Antagonist for the Mu-Delta Opioid Receptor Heterodimer that Reduces Morphine Withdrawal in Mice” (J Med Chem, 2018).

Active and inactive are the calls of the source. The rule behind the calls is not given here. A value given as a limit tells only on which side of the number the result lay.

Assay [1] concerns the target Delta-type opioid receptor (Homo sapiens, UniProt P41143). Put plainly: Displacement of [3H]-diprenorphine from human DOR expressed in CHO cell membranes after 80 mins by scintillation counting analysis. The conditions noted are these: cho. The procedure, abridged:
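Competition binding on MOR-, DOR- or MDOR-CHO membranes used a fixed 3H-diprenorphine level against competitor concentration curves; 30°C, 80 min, GF/B filtration, scintillation counting. Nonspecific binding defined with 500 nM each DMT-Tic-Ala-OH and CTAP. Ki was derived from IC50 and the 3H-diprenorphine KD in each line; MDOR data fitted with a 2-site model. N = 3-4, mean ± SEM.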

Assay [2] deals with T1, Opioid receptors; mu & delta (Homo sapiens, UniProt P41143+P35372). As to the kind of experiment: Antagonist activity at human MOR expressed in CHO cell membranes mixed with human DOR expressed in CHO cell membranes assessed as inhibition of CYM51010-induced [35S]-GTPgammaS binding preincubated for 5 mins followed by CYM51010 and [35S]-GTPgammaS addition measured after 80 mins. It counts as functional. The essentials: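 MOR-CHO and DOR-CHO membranes mixed at the molar ratio from MDOR-CHO saturation binding (Bmax 7.9 pmol/mg DOR, 1.1 pmol/mg MOR). Antagonist curve preincubated 5 min, then 1 µM CYM51010 and 0.1 nM 35S-GTPγS. Incubated 30°C, 80 min, then filtered and counted. Normalized to CYM51010 alone and vehicle. N = 3 independent experiments in duplicate.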
(GTPγS is a poorly hydrolysed GTP analogue; its binding reports G protein activation.)

The target in assay [3] is T1, Opioid receptors; mu & delta. As to the kind of experiment: Antagonist activity at human mu-delta opioid receptor heterodimer expressed in CHO cell membranes assessed as inhibition of CYM51010-induced [35S]-GTPgammaS binding at high site fraction preincubated for 5 mins followed by CYM51010 and [35S]-GTPgammaS addition measured after 80 mins. It counts as functional. The procedure, abridged:
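Membranes from CHO cells stably expressing human opioid receptor (N-terminal tagged) were preincubated 5 min with antagonist concentration curves, then given 1 µM CYM51010 and 0.1 nM 35S-GTPγS; 30°C, 80 min, GF/B filtration, scintillation counting. Normalized to CYM51010 alone (100%) and vehicle (0%). Fits: 1-site for MOR/DOR (IC50), 2-site for MDOR (IC50HIGH). N = 3-4, duplicate, mean ± SEM.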

For assay [4], the target named is Kappa-type opioid receptor (Homo sapiens) (UniProt P41145). Put plainly: Antagonist activity at human KOR expressed in CHO cell membranes assessed as inhibition of U50488-induced [35S]-GTPgammaS binding preincubated for 5 mins followed by U50488 and [35S]-GTPgammaS addition measured after 80 mins. The assay is classed as functional. The essentials: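 KOR-CHO membranes (human receptor, N-terminal tag), antagonist concentration curve preincubated 5 min, then 1 µM U50,488 plus 0.1 nM 35S-GTPγS added. Incubated 30°C, 80 min; filtration and scintillation counting. Vehicle 0.1% DMSO in assay buffer with 0.1% BSA. Normalized to agonist alone (100%) and vehicle (0%). One-site curve fit; N = 3 independent experiments in duplicate.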

For assay [5], the system named is Mus musculus. Put plainly: Antinociceptive activity in CD1 mouse assessed as reduction in DAMGO-induced nociception up to10 nmol, icv pretreated for 5 mins followed by DAMGO injection measured up to 2 hrs by tail flick assay. It counts as functional, organism-based. A general note: In hot-plate and tail-flick tests a longer latency is read as antinociception.

T1 sequence (P35372 whole entry, looked up): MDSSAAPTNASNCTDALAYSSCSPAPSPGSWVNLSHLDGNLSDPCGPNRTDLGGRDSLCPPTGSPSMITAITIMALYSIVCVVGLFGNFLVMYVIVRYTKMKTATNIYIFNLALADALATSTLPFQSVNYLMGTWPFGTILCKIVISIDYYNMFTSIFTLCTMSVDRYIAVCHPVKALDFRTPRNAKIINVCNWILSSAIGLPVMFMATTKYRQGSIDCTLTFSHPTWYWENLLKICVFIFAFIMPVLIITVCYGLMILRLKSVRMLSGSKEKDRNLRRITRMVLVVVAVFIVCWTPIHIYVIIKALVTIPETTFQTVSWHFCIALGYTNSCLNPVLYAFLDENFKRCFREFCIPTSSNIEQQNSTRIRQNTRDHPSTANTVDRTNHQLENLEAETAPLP
T1 sequence (P41143 whole entry, looked up): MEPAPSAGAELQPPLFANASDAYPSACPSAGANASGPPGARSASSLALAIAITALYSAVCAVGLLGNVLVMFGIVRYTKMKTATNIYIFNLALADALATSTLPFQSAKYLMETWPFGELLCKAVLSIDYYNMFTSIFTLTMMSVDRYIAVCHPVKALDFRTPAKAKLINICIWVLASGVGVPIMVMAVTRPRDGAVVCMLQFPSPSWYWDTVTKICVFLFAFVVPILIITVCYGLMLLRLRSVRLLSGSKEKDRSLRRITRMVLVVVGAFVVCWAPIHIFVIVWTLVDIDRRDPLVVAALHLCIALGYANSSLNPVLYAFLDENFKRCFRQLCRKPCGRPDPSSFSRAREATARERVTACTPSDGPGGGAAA
Sequence of Delta-type opioid receptor (P41143 whole entry): as the sequence (P41143 whole entry, looked up) above
Sequence of Kappa-type opioid receptor (Homo sapiens) (P41145 whole entry): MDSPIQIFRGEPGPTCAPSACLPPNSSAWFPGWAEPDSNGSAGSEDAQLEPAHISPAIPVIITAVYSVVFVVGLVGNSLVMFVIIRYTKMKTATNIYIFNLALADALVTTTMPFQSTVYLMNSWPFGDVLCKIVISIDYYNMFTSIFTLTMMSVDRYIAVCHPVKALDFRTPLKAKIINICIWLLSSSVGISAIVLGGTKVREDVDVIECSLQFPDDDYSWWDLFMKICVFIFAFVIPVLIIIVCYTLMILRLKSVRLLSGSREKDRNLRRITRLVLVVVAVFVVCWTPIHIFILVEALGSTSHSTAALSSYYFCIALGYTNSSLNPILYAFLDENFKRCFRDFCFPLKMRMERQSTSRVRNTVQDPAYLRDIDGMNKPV

Consider `N[C@@H](Cc1ccc(O)cc1)C(=O)N1Cc2ccccc2C[C@@H]1C(=O)NCC(=O)NCCCCC(=O)N[C@H](CCCCNC(=O)CCCCNC(=O)CNC(=O)[C@@H](Cc1cccc2ccccc12)NC(=O)[C@H](Cc1ccccc1)NC(=O)[C@@H]1CCCN1C(=O)[C@@H](N)Cc1ccc(O)cc1)C(=O)O`, for which the affinity in assay [1] corresponds to a Ki of 84 nM. For the same molecule, in assay [2], the IC50H was determined as 89 nM and the IC50L is above 1000 nM. Moreover, in assay [3], the IC50H turned out to be 0.85 nM and the IC50L was above 1000 nM. Moreover, in assay [4], the inhibition entry was “inactive”. Also, in assay [5], the outcome was inactive.
